# Shown is part of a subset that was picked to be rich in hits.
# UCH37 DUB inh – inhibitors of human UCH37 deubiquitinase, primary screen, biochemical, Ub-AMC cleavage, fluorescence; purified proteasome/UCH37; 330,000 tested, 0.33% active; AID 588478, 2011; inhibition, % (no concentration beside the values);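 active = mean inhibition over replicate wells above about 20%, limit read from the data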
# Target sequence (Q9Y5K5 whole entry, looked up): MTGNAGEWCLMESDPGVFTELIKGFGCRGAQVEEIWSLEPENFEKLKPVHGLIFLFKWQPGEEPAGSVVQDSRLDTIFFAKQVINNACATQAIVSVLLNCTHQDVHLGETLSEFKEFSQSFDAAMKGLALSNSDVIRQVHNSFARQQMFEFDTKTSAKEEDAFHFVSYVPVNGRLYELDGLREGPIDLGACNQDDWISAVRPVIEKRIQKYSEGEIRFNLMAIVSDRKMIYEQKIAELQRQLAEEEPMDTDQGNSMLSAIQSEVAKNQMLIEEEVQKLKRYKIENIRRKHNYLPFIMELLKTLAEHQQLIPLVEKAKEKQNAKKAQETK
#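 Reagent: Ub-AMC substrate; assay system: Proteasome-associated human UCH37 deubiquitinase; controls: no-proteasome and no-compound wells; read-out: % inhibition of Ub-AMC cleavage fluorescence; timing: 30 min preincubation with enzyme, 25 min cleavage at room temperature; signal: AMC fluorescence from Ub-AMC cleavage, excitation 355 nm, emission 460 nm; buffer or medium: Tris-HCl pH 7.4 plus ovalbumin, ATP-MgCl2, DTT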
# Fh CTSL1 inh – Fasciola hepatica cathepsin L1 inhibitors, primary screen, counter-screen for PFM18AAP inhibitor project, biochemical, QFRET, fluorogenic peptide substrate; recombinant F. hepatica cathepsin L1, Z-Leu-Arg-MCA fluorescence; inhibition, % at 5.96 µM; 300,000 tested, 0.49% active;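 active = inhibition above the mean of all tested compounds plus 3 SD, set per screening campaign, cut at about 17% in these data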
# CHOP UPR activ – activators of apoptotic CHOP UPR arm, primary screen, cell-based, CHO-CHOP luciferase reporter, luminescence, uHTS; activation, % at 10 µM; AID 449763, 2010; 330,000 tested, 0.34% active; UPR activation; percent of tunicamycin response over DMSO baseline;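 active = at 10 µM dose, activation of 40% or more, normalized to positive control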
#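 Material: CHO-CHOP cells, stable luciferase reporter of PERK-eIF2a-CHOP signalling; quantity: 500 reporter cells seeded per well; buffer or medium: F12 medium containing 10% fetal bovine serum; compound: one dose, 10 µM in 0.5% DMSO; incubation: 6 h compound treatment, 37 °C; measured by: Steady-Glo luciferase luminescence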
# CHOP inh – inhibitors of CHOP promoter induction, primary screen, cell-based, unfolded protein response, luciferase reporter | inhibition, % at 10 µM | AID 2732, 2010 | CHO-K1 CHOP-promoter luciferase, tunicamycin-induced, 15-18 h | 220,000 tested, 3.8% active;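 active = compounds that reduced the stress-induced luciferase reporter signal by more than about 70% of percent inhibition, limit read from the data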
# UPR XBP1 act – activators of adaptive XBP1 UPR arm, primary screen, cell-based, CHO-XBP1 luciferase reporter, luminescence, uHTS; 330,000 tested, 0.33% active; activation, % at 20 µM; IRE1-XBP1 UPR activation; percent of tunicamycin response, DMSO as zero;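 active = versus positive control, 20 µM dose yields 30% or more activation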
#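 Material: CHO cell line with stable XBP1 luciferase reporter; buffer or medium: F12 medium containing 10% fetal bovine serum; compound: single point, 20 µM final compound, 1% DMSO; incubation: 6 h treatment, 37 °C; measured by: glow luminescence from Steady-Glo reagent; evaluation: activation, % of tunicamycin; control set: tunicamycin high, DMSO low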
# Numbers stand for hits; n = inactive; x = not tested or not shown.
SMILES,UCH37 DUB inh,Fh CTSL1 inh,CHOP UPR activ,CHOP inh,UPR XBP1 act
O=C(OCc1cccc(F)c1)c1ccc2c(c1)-c1ccccc1C2=O,n,n,n,n,n
Cc1ccn2c(=O)c(C(=O)NCCCN3CCCC3=O)c(O)nc2c1,n,50,n,x,n
CCOC(=O)c1ccc2nc(Nc3nc4ccc(F)cc4s3)sc2c1,n,n,n,89.7,n
CCOc1ccc(N(C(=O)Nc2ccccc2)C2=NCCC2)cc1,n,n,n,n,n
Cc1ccc(S(=O)(=O)N=C(CCl)N2CCOCC2)cc1,n,x,x,x,x
COc1ccc2c(c1)c1nc3ccccc3nc1n2CCn1c(=O)oc2ccccc21,n,n,n,95,n
CC1(C)CC(=O)CC(=NNC(=O)Cc2ccccc2)C1,n,x,x,x,x
CCOc1cccc(-c2nnc3sc(COc4ccccc4)nn23)c1,n,n,n,n,n
C=CCN1C(=O)C(=c2sc3nc(=O)c(Cc4ccccc4Cl)nn3c2=O)c2ccccc21,n,x,x,x,x
CN(C)S(=O)(=O)c1ccc(S(=O)(=O)N(Cc2ccco2)Cc2ccccc2Cl)cc1,n,36,n,n,n
CC(/C=N/NC(=O)c1cc(-c2ccc(C)s2)[nH]n1)=C\c1ccccc1,x,n,n,96,n
Cc1nn(Cc2ccccc2)c(C)c1/C=N/NC(=O)CNc1cccc(C(F)(F)F)c1,x,n,n,70.2,n
Cc1csc(NC(=O)CSc2nnc(NC(=O)C3CC(=O)N(c4ccccc4)C3)s2)n1 (stereo not drawn),n,n,n,n,n
Cc1cccc(-c2noc(CN(C(=O)c3ccc4c(c3)OCO4)C(C)C)n2)c1,n,n,n,n,n
COC(=O)c1oc2ccc(Br)cc2c1NC(=O)CCCN1C(=O)c2ccccc2C1=O,n,n,n,95,n
Cc1ccc([N+](=O)[O-])cc1NC(=O)CCc1ccccc1,n,n,n,n,n
CCN1C(=NN)c2cccc3cccc1c23,n,x,x,x,x
CC/C=C\C/C=C\C/C=C\CCCCCCCC(=O)O,n,25.8,n,x,n
O=C(CNC(=O)c1ccccc1)NN=Cc1cc(Br)ccc1O,n,x,x,x,x
CSc1nsc(N/N=C/c2ccc3c(c2)OCO3)c1C#N,x,n,n,76.5,n
Cc1ccc(S(=O)(=O)Nc2nc3ccccc3nc2Nc2cccc(S(=O)(=O)N3CCCC3)c2)cc1,n,n,n,n,n
CN(C)C=Nc1nc2nccc(-c3cccc(Cl)c3)n2n1,n,x,x,x,x
CCOC(=O)/C(C#N)=C1/C=C(C)NC(c2ccccc2O)=N1,n,n,n,n,n
O=C(COC(=O)CNC(=O)C1CCCCC1)Nc1ccc2c(c1)OCCO2,n,34,n,n,n
O=C(CC1SC(=O)N(Cc2ccccc2)C1=O)Nc1nccs1 (stereo not drawn),x,n,n,87,n
SMILES,UCH37 DUB inh,Fh CTSL1 inh,CHOP UPR activ,CHOP inh,UPR XBP1 act
CCOc1cc(N2CCOCC2)c(OCC)cc1NC(=O)COC(=O)[C@@H]1CCCN1S(=O)(=O)c1ccccc1F,n,80,n,n,n
CCN(CC)CCNC(=O)c1ccc(N2CCCCC2)c(NS(=O)(=O)c2ccc(C)cc2)c1,n,n,n,72.2,n
O=C(CSc1nnc(SCc2ccccc2)s1)NN=Cc1c[nH]c2ccccc12,n,x,x,x,x
CSCC[C@H](NC(=O)[C@@H]1Cc2ccccc2CN1)C(=O)NCC1CCC(C(=O)O)CC1 (stereo partly drawn),n,x,x,x,x
COc1cc(C=NNC(=O)c2ccncc2)ccc1Oc1ccc([N+](=O)[O-])cn1,n,x,x,x,x
CC12C(=O)N(c3ccccn3)C(=O)C1C1C=CC2C1 (stereo not drawn),n,n,n,75,n
Cc1cccc(C)c1NC(=S)NN=Cc1c(Cl)cccc1Cl,n,x,x,x,x
CCn1c(SCC(=O)NN=Cc2ccccc2OCC(=O)O)nnc1-c1ccc(C)cc1,n,x,x,x,x
COC(=O)c1ccc(N2CCCCC2)c(NS(=O)(=O)c2ccc(C)cc2)c1,n,n,n,n,n
Nc1ccccc1Nc1cc(-c2cccc(Cl)c2)nn1-c1ccccc1,n,n,n,86,n
O=C(COc1ccccc1[N+](=O)[O-])NN=Cc1cccc(OC(=O)c2ccc3c(c2)OCO3)c1,n,x,x,x,x
N=C1S/C(=C\c2ccc(O)cc2)C(=O)N1c1ccc(F)cc1,n,n,n,83.4,n
Cc1ccc(C)c(NC(=S)NNC(=O)c2csc3c2CCC(C)C3)c1 (stereo not drawn),n,n,n,89.9,n
CC(C)(C)c1ccc(C(=O)Nc2ccccc2NC(=O)c2ccco2)cc1,n,n,n,72,n
CCC(C(=O)Nc1ccccc1OC)n1c(C(=O)OC)cc2ccsc21 (stereo not drawn),n,n,n,81,n
Cc1ccc(NC(=O)Nc2ccc([N+](=O)[O-])cc2)nc1,n,n,n,70.5,n
COCCN1C(=O)c2cc(C(=O)Nc3ccc(C)c(F)c3)ccc2C1Nc1ccc(C)c(F)c1 (stereo not drawn),n,n,n,n,n
Cc1ccc(-c2nc(N)n(C(=O)Cc3ccccc3)n2)cc1,n,n,n,86.2,n
Cc1ccc(Cn2ccc(=O)c(OCc3c(Cl)cccc3Cl)c2C)cc1,25,n,n,n,n
Cc1ccc2c(c1)c1c(n2CC(O)Cn2c(C)nc3ccccc32)/C(=N\O)CCC1 (stereo not drawn),x,n,n,87,n
Cc1csc(NC(=O)c2cc3c(s2)-c2ccccc2OC3)n1,n,n,n,81,n
CCC(C)[C@H](NC(=O)NCCC1=CCCCC1)C(=O)OC (stereo partly drawn),25.0,n,n,n,n
COc1cccc(/C=N/Nc2ncnc3scc(-c4ccccc4)c23)c1OC,x,n,n,71,n
Cc1cc(=O)[nH]c(NN=Cc2ccc(F)cc2)n1,n,x,x,x,x
CCOC(=O)c1nn(-c2ccc(C)c(C)c2)c(=O)c2c(N)scc12,n,n,n,92.4,n
SMILES,UCH37 DUB inh,Fh CTSL1 inh,CHOP UPR activ,CHOP inh,UPR XBP1 act
O=C(CON=C1CCCc2nonc21)Nc1ccc(Br)cc1,n,x,x,x,x
Cc1ccc(-n2nnnc2C(Cl)c2nnnn2-c2ccc(C)cc2)cc1,n,x,x,91.1,x
CSc1ccc(/C=N/Nc2cccc(C(=O)O)c2)cc1,x,x,x,84.9,x
CCOc1ccc(/C=C2\SC(=S)N(C(C(=O)O)c3ccccc3)C2=O)cc1OC (stereo not drawn),n,n,n,n,n
O=C(/C=C/c1ccco1)Oc1cc(Br)cc(C=NNC(=O)c2ccccc2O)c1,n,x,x,x,x
C=CCOc1ccc(/C(O)=C2\C(=O)C(=O)N(CCN(C)C)C2c2cccs2)cc1 (stereo not drawn),24,n,n,n,n
CC(C)(C)SCCNC(=O)COc1ccc(Cl)cc1,n,n,n,n,n
N#Cc1c(NC(=S)NC(=O)c2ccccc2)sc2c1CCC2,x,n,n,n,n
Cc1cc(C)cc(OCC(=O)OCC(=O)N(C)CC(=O)Nc2ccc(F)cc2)c1,n,n,n,x,n
O=C(CNC(=O)c1cccc(Br)c1)NN=Cc1ccc2c(c1)OCO2,n,x,x,x,x

# Source: PubChem
